Assay results taken from ChEMBL document CHEMBL3580569, “N-Substituted Quinolinonyl Diketo Acid Derivatives as HIV Integrase Strand Transfer Inhibitors and Their Activity against RNase H Function of Reverse Transcriptase” (J Med Chem, 2015).

Legend:
[1] = molecular target: Human immunodeficiency virus type 1 reverse transcriptase (Human immunodeficiency virus 1, UniProt Q72547); assay: Inhibition of RNase H function of HIV1 reverse transcriptase using DNA/RNA hybrid as substrate by fluorescence spectrometer analysis
[2] = molecular target: T1, Human immunodeficiency virus type 1 integrase (Human immunodeficiency virus 1, UniProt Q7ZJM1)
T1 sequence (Q7ZJM1 whole entry): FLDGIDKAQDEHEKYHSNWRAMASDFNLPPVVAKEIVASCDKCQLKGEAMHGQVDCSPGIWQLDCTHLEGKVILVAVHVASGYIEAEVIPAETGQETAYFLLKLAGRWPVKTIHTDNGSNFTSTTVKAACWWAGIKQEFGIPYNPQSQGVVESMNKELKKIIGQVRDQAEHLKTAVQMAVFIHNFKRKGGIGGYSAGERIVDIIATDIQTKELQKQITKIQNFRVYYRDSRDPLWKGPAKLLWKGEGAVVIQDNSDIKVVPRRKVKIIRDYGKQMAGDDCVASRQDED

[3] = tested on: Human immunodeficiency virus 1; assay: Antiviral activity against HIV-1 3B infected in human HeLa-CD4-LTR-beta-gal cells assessed as inhibition of viral replication by SpectraMax GEMINI-XS plate reader analysis; format: functional, organism-based; settings: Human immunodeficiency virus 1, 3B
Method in brief: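 HeLa-CD4-LTR-β-gal cells kept in DMEM, 10% serum, 0.5 mg/mL G418; seeded 10000 cells/well the day before. Drug 3-fold serially diluted over six points on cells (top 50 μM), then fresh medium or concentrated HIV-1(IIIB) supernatant added.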

[4] = Selectivity index, ratio of CC50 for human HeLa-CD4-LTR-beta-gal cells to EC50 for HIV-1 3B infected in human HeLa-CD4-LTR-beta-gal cells; format: toxicity; settings: read-out: Ratio CC50/EC50
[5] = molecular target: T1, Human immunodeficiency virus type 1 integrase; remark: listed apart in the source
HeLa = assay: Cytotoxicity against human HeLa-CD4-LTR-beta-gal cells after 24 hrs by ATPlite reagent based luminescence analysis; format: cell-based
[6] = molecular target: Human immunodeficiency virus type 1 reverse transcriptase (Human immunodeficiency virus 1) (UniProt Q72547); assay: Inhibition of RNase H function of HIV1 reverse transcriptase using DNA/RNA hybrid as substrate at 10 uM by fluorescence spectrometer analysis
Method in brief: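 RNase H activity of HIV-1 RT was measured with an RNA/DNA hybrid substrate at 250 nM final, with 150–800 ng RT, in 50 mM Tris-HCl pH 8.0, 60 mM KCl, 10 mM MgCl2 and 1% DMSO, against DMSO-only wells. Fluorescence (ex 485/em 520 nm) was read each minute over 10 min at 37 °C. Percent inhibition at 10 μM = 100(v0−vi)/v0 from initial rates, run in triplicate.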

| SMILES | IC50 [1] | IC50 [2] | EC50 [3] | selectivity ratio [4] | IC50 [5] | CC50 (HeLa) | inhibition [6] |
| --- | --- | --- | --- | --- | --- | --- | --- |
| O=C(O)/C(O)=C/C(=O)c1cn(Cc2c(F)cccc2F)c2ccccc2c1=O [RDS-1984] | 10.8 µM | 0.019 µM | 8.1 µM | > 6.2 | 0.7 µM | > 50 µM | – |
| O=C(O)/C(O)=C/C(=O)c1cn(Cc2ccc(F)c(F)c2)c2ccccc2c1=O | > 50 µM | 0.11 µM | 16.2 µM | > 3.1 | – | > 50 µM | 44% |
| O=C(O)/C(O)=C/C(=O)c1cn(Cc2ccc(Cl)cc2)c2ccccc2c1=O | > 50 µM | 0.54 µM | 0.87 µM | > 57.5 | 22 µM | > 50 µM | 56.2% |
| CCOC(=O)/C(O)=C/C(=O)c1cn(Cc2c(Cl)cccc2Cl)c2ccccc2c1=O | > 50 µM | 32 µM | 30.2 µM | > 1.7 | – | > 50 µM | 55% |
| O=C(O)/C(O)=C/C(=O)c1cn(Cc2ccc(F)cc2F)c2ccccc2c1=O | 35.9 µM | 0.01 µM | 13.8 µM | > 3.6 | – | > 50 µM | – |
| COc1ccccc1Cn1cc(C(=O)/C=C(\O)C(=O)O)c(=O)c2ccccc21 | 16.3 µM | 0.038 µM | 9.3 µM | > 5.4 | > 4.1 µM | > 50 µM | – |
| O=C(O)/C(O)=C/C(=O)c1cn(Cc2ccccc2F)c2c(Cl)cccc2c1=O | > 50 µM | 0.13 µM | > 50 µM | – | 20.5 µM | – | 45% |
| O=C(O)/C(O)=C/C(=O)c1cn(Cc2ccccc2F)c2ccccc2c1=O | > 50 µM | 0.016 µM | 2.6 µM | > 19.2 | 1.2 µM | > 50 µM | 45.1% |
| O=C(O)/C(O)=C/C(=O)c1cn(Cc2ccccc2F)c2cc(Cl)ccc2c1=O | 22.6 µM | – | 17 µM | > 2.9 | – | > 50 µM | – |
